High-throughput results deposited in PubChem by several laboratories.
A selection: hits, their analogues and other compounds. The true share with any hit is near 4%.
NR3A LBD binder: binders of NR3A ligand-binding domain, primary screen, biophysical, differential scanning fluorimetry, uHTS | Glutamate receptor ionotropic, NMDA 3A (GRIN3A) ligand-binding domain | NR3A LBD differential scanning fluorimetry, Tm shift; 0% = protein alone, 100% = glycine-bound protein | Tm shift relative to glycine control, % at 25 µM | hit rate 2.5% among 340,000 | AID 1259313, 2017;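 active means melting temperature shift of at least 10% of the positive control shift, at one fixed dose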
hiPSC survival: enhancers of single-cell hiPSC survival, primary screen, ATPlite luminescence; hit rate 0.044% among 360,000; survival enhancement, % at 20 µM; AID 602274, 2012; 100% = ROCK inhibitor wells, 0% = DMSO; in the data active means survival enhancement above about 18%;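 further: cells exposed to compounds for 16 hours before the ATP read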
FAS-TE inh: FAS thioesterase domain inhibitors, primary screen, biochemical, fluorescence intensity, uHTS; Fatty acid synthase (Homo sapiens), P49327; recombinant FAS-TE, OMFH fluorogenic substrate, fluorescence endpoint; inhibition, % at 15 µM; hit rate 0.67% among 360,000;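 active means compounds whose normalised, plate-corrected inhibition of enzyme fluorescence in the single-dose primary screen is 50% or more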;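 further: 0% = DMSO with enzyme and 100% = substrate without enzyme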
SENP1 inh: human SENP1 catalytic domain inhibitors, primary screen, biochemical, FRET, uHTS; AID 624204, 2012; recombinant SENP1 catalytic domain, CyPet-SUMO1-YPet FRET cleavage; inhibition, % at 10 µM; hit rate 0.21% among 360,000;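 active means inhibition at least 30% at 10 µM, raw YFP signal under a set limit, fluorescence ratio 0.5 to 1.5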;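 further: 0% = enzyme with DMSO and 100% = no enzyme wells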
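Test system: recombinant human SENP1 catalytic domain, His6-tagged / Medium: pH 8 Tris buffer with EDTA, NaCl, BME, BSA, NP40, catalase / Also added: SUMO1 FRET substrate flanked by Cypet and Ypet, 25 nM / Times: 50 min reaction at room temperature / Signal: FRET, CFP and YFP emission / Control set: no-enzyme low control and enzyme-plus-DMSO high control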
H9c2 protect: cardioprotection against H2O2-induced cell death, primary screen, uHTS, H9c2 cells, ATPLite luminescence; protection from H2O2 cell death, % at 20 µM; AID 588492, 2011; hit rate 0.63% among 360,000; H9c2 cardiomyocytes, H2O2 injury protection, 2 h;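 active means compounds giving at least 50% protection of heart cells from peroxide-induced death in the single-dose screen, raw or plate-pattern-corrected value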;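 further: 0% = DMSO wells with peroxide and 100% = DMSO wells without peroxide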
Arr AP2 block: inhibitors of beta-arrestin/AP2 binding, primary screen, biochemical, GPCR trafficking, flow cytometry; beta-arrestin 1 C-terminal peptide binding to AP2 beta2-adaptin appendage (human); FITC-arrestin peptide / GST-AP2 beads; AP2 beta2 appendage carries R879A mutation; inhibition, % at 10 µM; hit rate 0.31% among 340,000; AID 504490, 2011;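 active means inhibition above a set limit, near 3 SD of compounds lacking own fluorescence, cut at about 54% in these data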;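 further: plate controls were DMSO wells for no effect and 5 µM unlabelled arrestin peptide for full effect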
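Material – GST-tagged AP2 beta2-adaptin appendage (R879A) on 4 µm glutathione beads · Probe or stimulus – fluorescein-tagged arrestin peptide at 50 nM final · Timing – 12 min plus 1 h, RT · Detection – bead flow cytometry, FITC channel · Read-out basis – inhibition as reduced fluorescein signal on beads, percent · Medium – PBS plus Tween 20 (0.05%) and BSA (0.1%)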
Arr AP2 CP1: inhibitors of arrestin peptide binding to AP2, confirmation, biochemical, cherry pick 1, flow cytometry beads; shares compounds with Arr AP2 block; inhibition, % at 10 µM; AID 504908, 2011; hit rate 2% among 1,300; GST-AP2 beads, FITC arrestin peptide binding; GST-fused beta2-adaptin appendage, R879A mutant;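 active means inhibition above a set limit, roughly 3 SD of non-fluorescent compound noise, cut at about 38% in these data; inactive means inhibition at or below that limit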;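 further: loss of bead fluorescence from 50 nM FITC arrestin peptide bound to appendage; 0% = negative control wells and 100% = excess unlabelled arrestin peptide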
GST-FITC bead: GST-fluorescein capture on glutathione beads, confirmation, artefact control for arrestin-AP2 inhibitor project, biochemical, cherry pick 1, flow cytometry. shares compounds with Arr AP2 block. GST-fluorescein binding to GSH beads, fluorescence, counter-screen. inhibition, % at 10 µM. hit rate 2% among 1,300. AID 588338, 2011;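 active means inhibition above 50%, about 3 SD of the inhibition seen with non-fluorescent compounds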;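 further: fluorescein maleimide labelled GST captured on 4 micron glutathione beads; higher means more loss of bead fluorescence from quenching or blocked binding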
The depositor's hits bear a star; . = not tested or not shown.

SMILES	NR3A LBD binder	hiPSC survival	FAS-TE inh	SENP1 inh	H9c2 protect	Arr AP2 block	Arr AP2 CP1	GST-FITC bead
CCCc1c(C(=O)N/N=C/c2ccoc2)nnn1-c1nonc1N	.	-3	-10	0	-1	.	.	.
COc1ccc(-c2cc(C(=O)Nc3c(C)n(C)n(-c4ccccc4)c3=O)c3ccccc3n2)cc1OC	-2	1	-5	-2	33	56*	-10	-3
CC1(C(=O)NS(=O)(=O)c2ccc(Cl)cc2)CCN1C(=O)c1cccc(F)c1 (centres undefined)	.	0	-8	0	4	.	.	.
CC(C)Oc1ccc(CCNC(=O)C2CCC(=O)N(Cc3cccc(F)c3)C2)cc1 (centres undefined)	2	0	-6	3	-4	-5	11	-1
COc1ccc(/C=N\N=C2/SC(CC(=O)O)C(=O)N2c2ccc(O)cc2)cc1 (centres undefined)	0	0	-9	0	0	56*	-4	-11
CCOC(=O)c1c(-c2cccs2)csc1NC(=O)COC(=O)c1c(C)noc1C	-3	-2	33	0	11	55*	3	5
CC(C)CN(C(=O)COC(=O)c1cc2ccccc2cc1O)c1c(N)n(Cc2ccccc2)c(=O)[nH]c1=O	2	0	14	3	1	-6	.	.
O=C(Nc1ccc(F)cc1)N(CCCN1CCOCC1)Cc1cc2cc3c(cc2[nH]c1=O)OCO3	-3	-3	-2	-2	1	68*	-7	-6
Nc1ncc(-n2cncn2)c(-c2ccc(Cl)cc2)n1	0	0	-6	2	-3	56*	-11	-2
Cc1cccc(/C=N/NC(=O)c2cc3c(s2)-c2ccccc2CC3)c1	4	-1	17	2	-18	5	.	.
O=C(CN1C(=O)CS/C1=C\c1nc(-c2ccc(Cl)cc2)cs1)Nc1cccnc1Cl	1	-1	2	3	-11	61*	9	2
O=C(Nc1nc2ccc(Oc3ccccc3)cc2s1)c1cc([N+](=O)[O-])ccc1N1CCOCC1	-4	1	27	-2	5	2	.	.
CCOC(=O)C1=C(COC(=O)Cc2ccc(Br)cc2)NC(=O)NC1C (centres undefined)	1	0	2	-3	12	3	12	-5
O=C(CCc1ccccc1Cl)Nc1ccc(S(=O)(=O)N2CCOCC2)cc1	19*	0	12	-1	0	59*	-4	-2
C(=N\n1cnnc1)/c1ccc(N2CCOCC2)s1	0	5	-5	-144	-4	92*	-9	-5
CCCCn1nnnc1C(c1cc2ccccc2o1)N1CCN(c2ncccc2C#N)CC1 (centres undefined)	.	-1	24	0	.	.	.	.
O=C(N/N=C/c1cccc([N+](=O)[O-])c1)c1cccc(Br)c1	1	0	11	0	2	104*	13	60*
Cc1cccc(-c2ccc(O)cc2CN2CCN(c3ncc(Cc4ccccc4)cn3)CC2)c1	.	.	.	1	.	.	.	.
CSc1ccc(C(=O)C2CCCN(C(=O)c3nn(C)c(=O)c4ccccc34)C2)cc1 (centres undefined)	-1	-1	-6	6	-10	58*	5	-4
O=c1c(OC2OC(CO)C(O)C(O)C2O)c(-c2ccc(O)c(O)c2)oc2cc(O)cc(O)c12 (centres undefined)	-2	-3	-9	23	-2	12	.	.
Cc1ccc(CN2C(=O)CCC2C(=O)NCCCN2CCCC(C)C2)cc1 (centres undefined)	-2	1	-8	-4	6	2	-11	-9
CCOc1ccc2nc(NC(=O)CS(=O)(=O)c3ccc(C)cc3)sc2c1	-5	-1	1	0	34	10	.	.
COc1ccc(NC(=O)c2ccc3nc[nH]c3c2)cc1	5	0	-4	1	-7	60*	14	1
O=C1c2ccccc2C(c2nnnn2C2CCCCC2)N1CCc1ccc(O)cc1 (centres undefined)	.	0	-7	3	.	.	.	.
Nc1nc(NCc2ccccc2)nc(NCCO)c1[N+](=O)[O-]	2	0	-1	-1	12	56*	-6	-7
SMILES	NR3A LBD binder	hiPSC survival	FAS-TE inh	SENP1 inh	H9c2 protect	Arr AP2 block	Arr AP2 CP1	GST-FITC bead
NC(Cc1ccc(Cl)cc1)c1csc(NC(=O)NCC2CCCCC2)n1 (centres undefined)	.	-6	0	-5	-20	.	.	.
O=C(NCCCN1CCN(c2cccc(Cl)c2)CC1)C1CCC(=O)N1Cc1ccccc1Cl (centres undefined)	-2	5	-10	-1	-7	4	6	-11
O=C(Nc1nnc(C2=COCCO2)o1)C1CCCCC1	0	0	-1	3	6	59*	4	1
Cc1ccc(S(=O)(=O)N2CCC(C(=O)N3CCC3)CC2)cc1	-1	1	0	-1	0	54*	5	-3
CC(C)C[C@H](NC(=O)c1nc[nH]c1C(=O)NC1CCN(C(=O)OC(C)(C)C)CC1)C(=O)OC(C)(C)C	-12	-3	20	1	33	0	.	.
CC1CCCN(C2(O)C(=O)Nc3ccc(Cl)cc32)C1 (centres undefined)	0	1	-2	-2	-1	57*	12	-1
O=C1Nc2ccccc2Nc2ccccc21	-1	0	-4	1	18	-1	.	.
Cc1c(C(=O)NCc2ccc3c(c2)OCCO3)sc(=O)n1Cc1ccccc1F	.	-1	2	-3	3	.	.	.
